In ChEMBL document CHEMBL1765047, “Synthesis and in vivo evaluation of (S)-6-(4-fluorophenoxy)-3-((1-[11C]methylpiperidin-3-yl)methyl)-2-o-tolylquinazolin-4(3H)-one, a potential PET tracer for growth hormone secretagogue receptor (GHSR)” (Bioorg Med Chem, 2011) one finds Ki and Activity data, which are given here for one molecule.

The structures appear in SMILES notation. Active and inactive are the calls of the source. The calls are words filed in the database; no cut-off is given here.

In general, Ki refers to the equilibrium dissociation constant of an inhibitor or competing ligand from its target. Low values mean a stronger hold on the target, high ones a looser hold on the target.

Experiment [1] has as its target Growth hormone secretagogue receptor type 1 (Homo sapiens, UniProt Q92847). The experiment in a line: Inhibition of [125I]Ghrelin binding to human Ghrelin receptor expressed in CHO-K1 cells after 60 mins by liquid scintillation spectrometry. The class given is cell-based. In outline: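 Membranes from CHO-K1 cells stably expressing human GHSR, prepared in modified HEPES pH 7.4. 0.25 mg membrane incubated with 0.03 nM [125I]human ghrelin for 60 min at 25°C; nonspecific binding with […]. Filter-bound radioactivity counted by liquid scintillation. Duplicates at multiple concentrations; one-site competition fit for IC50, Ki by Cheng-Prusoff.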

For experiment [2], the target named is Growth hormone secretagogue receptor type 1 (Mus musculus) (UniProt Q99P50). The experiment in a line: Binding affinity to mouse Ghrelin receptor in mouse hypothalamus after 90 mins in presence of receptor antagonist (S)-6-(4-Fluorophenoxy)-3-(piperidin-3-ylmethyl)-2-o-tolylquinazolin-4(3H)-one. The note with it: tested as the 11C-labelled form.
Sequence of Growth hormone secretagogue receptor type 1 (Mus musculus) (Q99P50 whole entry, looked up): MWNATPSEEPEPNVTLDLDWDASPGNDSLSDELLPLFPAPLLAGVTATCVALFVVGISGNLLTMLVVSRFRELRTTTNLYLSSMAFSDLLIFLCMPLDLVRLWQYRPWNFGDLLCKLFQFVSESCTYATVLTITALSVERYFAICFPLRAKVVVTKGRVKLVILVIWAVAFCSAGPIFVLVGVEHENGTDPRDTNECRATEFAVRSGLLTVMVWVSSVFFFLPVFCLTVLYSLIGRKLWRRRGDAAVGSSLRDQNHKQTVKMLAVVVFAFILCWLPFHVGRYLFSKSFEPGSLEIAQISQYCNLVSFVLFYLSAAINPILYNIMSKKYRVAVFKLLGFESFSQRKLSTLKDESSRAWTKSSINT

Sequence of Growth hormone secretagogue receptor type 1 (Q92847 whole entry): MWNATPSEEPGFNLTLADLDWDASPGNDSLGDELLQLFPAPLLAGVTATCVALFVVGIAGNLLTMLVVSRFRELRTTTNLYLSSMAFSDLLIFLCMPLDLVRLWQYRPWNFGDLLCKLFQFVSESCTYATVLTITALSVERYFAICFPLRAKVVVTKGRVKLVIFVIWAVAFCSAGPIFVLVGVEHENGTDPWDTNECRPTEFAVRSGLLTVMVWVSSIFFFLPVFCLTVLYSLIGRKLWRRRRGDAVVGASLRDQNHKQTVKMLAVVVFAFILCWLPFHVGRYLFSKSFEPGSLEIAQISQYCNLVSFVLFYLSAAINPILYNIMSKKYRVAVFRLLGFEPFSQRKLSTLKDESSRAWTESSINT

Molecule `Cc1ccccc1-c1nc2ccc(Oc3ccc(F)cc3)cc2c(=O)n1C[C@H]1CCCN(C)C1` yielded a Ki in experiment [1] of 22 nM. Moreover, the outcome in experiment [2] was Active.
